Our source for the Activity and MIC values is ChEMBL document CHEMBL1148952, “A new ene-triyne antibiotic from the fungus Baeospora myosura” (2004).

Values after ≈ are worked out from the molar mass of the structure shown. Active and inactive are the calls of the source. No cut-off for these calls is given here.

Assay [1] relates to Staphylococcus aureus. In words: Antimicrobial activity against methicillin-resistant coagulase negative Staphylococcus aureus after 20 hrs. The format is functional. Put shortly: (§1)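 Broth MIC determination in cation-adjusted Mueller-Hinton broth, inoculum 10^5 cfu/mL, incubated 35 °C for 20 h.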
Assay [2] has as its system Staphylococcus aureus. In words: Antimicrobial activity against methicillin-sensitive Staphylococcus aureus after 20 hrs in presence of 50% serum. The format is functional.
Assay [3] concerns Staphylococcus aureus. Nature of the assay: Antimicrobial activity against methicillin-sensitive Staphylococcus aureus after 20 hrs. The format is functional. The method, boiled down:
as §1

Assay [4] deals with Staphylococcus aureus. In words: Antimicrobial activity against methicillin-resistant Staphylococcus aureus after 20 hrs. The format is functional. The method, boiled down: as §1
Assay [5] has as its system Streptococcus pneumoniae. Nature of the assay: Antimicrobial activity against Streptococcus pneumoniae after 20 hrs. The assay is classed as functional. Put shortly: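 MIC by broth dilution in cation-adjusted Mueller-Hinton broth with 2.5% lysed horse blood. Inoculum 10^5 cfu/mL, 35 °C for 20 h. DMSO stock quantified by UV absorbance at 325 nm.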
Assay [6] has as its system Haemophilus influenzae. In words: Antimicrobial activity against Haemophilus influenzae after 20 hrs. The assay is classed as functional. The method, boiled down:
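Haemophilus Test medium broth MIC. Inoculum 10^5 cfu/mL, incubated 35 °C for 20 h. Compound supplied from a DMSO stock quantified by UV absorbance at 325 nm.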

Assay [7] deals with Enterococcus faecalis. Nature of the assay: Antimicrobial activity against vancomycin-sensitive Enterococcus faecalis after 20 hrs. The assay is classed as functional. Put shortly:
(§2)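 Broth MIC in cation-adjusted Mueller-Hinton broth. Inoculum 10^5 cfu/mL, incubated 35 °C for 20 h. Test material was held as a DMSO stock, with concentration set by UV absorbance at 325 nm of a MeOH dilution (ε = 2 × 10^4 M-1 cm-1).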

Assay [8] concerns Streptococcus pyogenes. Nature of the assay: Antimicrobial activity against Streptococcus pyogenes after 20 hrs. The assay is classed as functional.
Assay [9] relates to Priestia megaterium. Nature of the assay: Antimicrobial activity against Bacillus megaterium after 20 hrs. The format is functional. Put shortly:
as §2

For assay [10], the system named is Candida albicans. In words: Antimicrobial activity against Candida albicans after 24 hrs. The format is functional. The method, boiled down: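 Yeast MIC in RPMI 1640. Inoculum 10^3 cfu/mL, incubated 35 °C for 24 h. Compound supplied from a DMSO stock quantified by UV absorbance at 325 nm.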
Assay [11] concerns Pseudomonas aeruginosa. In words: Antimicrobial activity against Pseudomonas aeruginosa after 20 hrs. The format is functional. Put shortly: as §2
The test system of assay [12] is Streptococcus pneumoniae. Nature of the assay: Antimicrobial activity against penicillin-resistant Streptococcus pneumoniae after 20 hrs. The format is functional. Put shortly:
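Broth MIC determination in cation-adjusted Mueller-Hinton broth supplemented with 2.5% lysed horse blood, inoculum 10^5 cfu/mL, incubated 35 °C for 20 h.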

Assay [13] has as its system coagulase-negative Staphylococcus. Nature of the assay: Antimicrobial activity against methicillin-resistant coagulase negative Staphylococcus after 20 hrs.
The subject of assay [14] is Enterococcus faecium. Nature of the assay: Antimicrobial activity against vancomycin-resistant Enterococcus faecium after 20 hrs. The format is functional. Put shortly:
as §1

Assay [15] relates to Klebsiella pneumoniae. Nature of the assay: Antimicrobial activity against Klebsiella pneumoniae after 20 hrs. The assay is classed as functional. Put shortly:
as §2

For assay [16], the system named is Escherichia coli. Nature of the assay: Antimicrobial activity against Escherichia coli after 20 hrs. The format is functional. The method, boiled down:
as §2

Consider `CCCCCCCCC(=O)Nc1ccc(C(=O)O)cc1`, for which the outcome in [1], in assay [2], in [3] and in [4] was inactive.
Take `C#CC#CC#C/C=C/C(=O)Nc1ccc(C(=O)O)cc1`: the MIC in assay [5] is 8 µg/mL (≈ 30.4 µM); in assay [2], 16 µg/mL; in assay [6], 0.5 µg/mL (≈ 1.9 µM); in assay [7], 0.12 µg/mL (≈ 0.456 µM); in assay [8], 0.008 µg/mL (≈ 0.0304 µM); in assay [9], 4 µg/mL (≈ 15.2 µM). Also, the MIC was above 32 µg/mL in [10]; above 32 µg/mL in [11]; 0.0005 µg/mL (≈ 0.0019 µM) in assay [3]; 16 µg/mL (≈ 60.8 µM) in assay [12]; 0.0005 µg/mL (≈ 0.0019 µM) in assay [13]; 0.015 µg/mL (≈ 0.057 µM) in assay [14]. In addition, the MIC in assay [15] was above 32 µg/mL; in assay [4], 0.001 µg/mL (≈ 0.0038 µM); in assay [16], 32 µg/mL (≈ 122 µM).
On to `CC(=O)Nc1ccc(C(=O)O)cc1`, for which the outcome in assay [1], in assay [2], in assay [3] and in [4] was inactive.
